Experiments:
TK-10 = test: Cytotoxicity against human TK10 cells; assay type: cell-based
Summary of the method: (§1)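 Screened by NCI in its in vitro disease-oriented human tumour cell line panel. Compounds tested at five concentrations (100, 10, 1.0, 0.1 and 0.01 μM). Growth read by sulforhodamine B (SRB) signal. GI50 is the concentration reducing growth of treated cells to half that of control cells during the drug incubation.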

SF-295 = test: Cytotoxicity against human SF295 cells; assay type: cell-based
Summary of the method: (§2)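 Tested in the NCI in vitro disease-oriented human tumour cell line screen, with screening performed by NCI. Growth was read by SRB signal over the drug incubation period at five concentrations: 100, 10, 1.0, 0.1 and 0.01 μM. GI50 is the concentration that reduces growth of treated cells to half that of control cells.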

DU-145 [1] = test: Antiproliferative activity against human DU145 cells by SRB assay; assay type: functional
Summary of the method: (§3)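 Tested in the NCI in vitro human tumor cell line screen, run by the National Cancer Institute. Each compound was given at five concentrations (100, 10, 1.0, 0.1 and 0.01 μM). GI50 is the drug concentration that reduces growth of treated cells to half that of control cells during drug incubation, judged from the SRB signal.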

K562 = test: Antiproliferative activity against human K562 cells by SRB assay; assay type: functional; summary of the method: as §3
BT-549 = test: Antiproliferative activity against human BT549 cells by SRB assay; assay type: functional; summary of the method: as §3
OVCAR-3 = test: Antiproliferative activity against human OVCAR3 cells by SRB assay; assay type: functional; summary of the method: as §3
T47D = test: Antiproliferative activity against human T47D cells by SRB assay; assay type: functional
Summary of the method: (§4)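 Cell growth was tested in the NIH in vitro disease-oriented human tumor cell line screen, which NCI ran for these compounds. Compounds were tested at five concentrations (100, 10, 1.0, 0.1 and 0.01 μM), and growth was read by SRB signal. GI50 is the drug concentration that reduces growth of treated cells to half that of control cells during drug incubation.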

CCRF-CEM = test: Antiproliferative activity against human CCRF-CEM cells by SRB assay; assay type: functional; summary of the method: as §3
HOP-92 = test: Antiproliferative activity against human HOP92 cells by SRB assay; assay type: functional; summary of the method: as §3
Malme-3M = test: Antiproliferative activity against human MALME-3M cells by SRB assay; assay type: functional; summary of the method: as §3
NCI-H460 = test: Cytotoxicity against human NCI-H460 cells; assay type: cell-based
UO-31 [2] = test: Antiproliferative activity against human UO31 cells by SRB assay; assay type: functional; summary of the method: as §4
SR = test: Cytotoxicity against human SR cells; assay type: cell-based; summary of the method: as §1
IGROV-1 = test: Antiproliferative activity against human IGROV1 cells by SRB assay; assay type: functional; summary of the method: as §3
HL-60(TB) = test: Cytotoxicity against human HL-60(TB) cells; assay type: cell-based
ACHN = test: Cytotoxicity against human ACHN cells; assay type: cell-based
UO-31 [3] = test: Cytotoxicity against human UO31 cells; assay type: cell-based; summary of the method: as §1
[4] = Cytotoxicity against human Hs 578T cells; assay type: cell-based
A549 [5] = test: Antiproliferative activity against human A549 cells by SRB assay; assay type: functional; summary of the method: as §3
DU-145 [6] = test: Cytotoxicity against human DU145 cells; assay type: cell-based; summary of the method: as §2
SF-539 [7] = test: Antiproliferative activity against human SF539 cells by SRB assay; assay type: functional; summary of the method: as §3
NCI-H23 = test: Cytotoxicity against human NCI-H23 cells; assay type: cell-based
A549 [8] = test: Cytotoxicity against human A549 cells; assay type: cell-based; summary of the method: as §2
HT-29 = test: Cytotoxicity against human HT-29 cells; assay type: cell-based; summary of the method: as §2
U-251 = test: Antiproliferative activity against human U251 cells by SRB assay; assay type: functional; summary of the method: as §4
SF-539 [9] = test: Cytotoxicity against human SF539 cells; assay type: cell-based; summary of the method: as §2
RPMI-8226 = test: Cytotoxicity against human RPMI8226 cells; assay type: cell-based; summary of the method: as §2
SW-620 = test: Cytotoxicity against human SW620 cells; assay type: cell-based; summary of the method: as §1
OVCAR-4 = test: Cytotoxicity against human OVCAR4 cells; assay type: cell-based
UACC-257 = test: Antiproliferative activity against human UACC257 cells by SRB assay; assay type: functional; summary of the method: as §4
LOX IMVI = test: Cytotoxicity against human LOXIMVI cells; assay type: cell-based
MDA-MB-468 = test: Antiproliferative activity against human MDA-MB-468 cells by SRB assay; assay type: functional; summary of the method: as §3
SNB-75 = test: Antiproliferative activity against human SNB75 cells by SRB assay; assay type: functional; summary of the method: as §4

## O=C(/C=C/c1ccc(CN(CCO)CCc2c[nH]c3ccccc23)cc1)NO [DACINOSTAT]
TK-10
  LC50: > 100000 nM
SF-295
  LC50: 6910 nM
DU-145 [1]
  GI50: 580 nM
K562
  GI50: 550 nM
BT-549
  GI50: 3920 nM
OVCAR-3
  GI50: 1110 nM
T47D
  GI50: 444 nM
CCRF-CEM
  GI50: 251 nM
HOP-92
  GI50: 199 nM
Malme-3M
  GI50: 461 nM
NCI-H460
  LC50: > 100000 nM
UO-31 [2]
  GI50: 1120 nM
SR
  LC50: > 100000 nM
IGROV-1
  GI50: 187 nM
HL-60(TB)
  LC50: > 100000 nM
ACHN
  LC50: 94300 nM
UO-31 [3]
  LC50: 52800 nM
[4]
  LC50: > 100000 nM
A549 [5]
  GI50: 1090 nM
DU-145 [6]
  LC50: > 100000 nM
SF-539 [7]
  GI50: 965 nM
NCI-H23
  LC50: > 100000 nM
A549 [8]
  LC50: 94600 nM
HT-29
  LC50: > 100000 nM
U-251
  GI50: 773 nM
SF-539 [9]
  LC50: 57100 nM
RPMI-8226
  LC50: > 100000 nM
SW-620
  LC50: 81300 nM
OVCAR-4
  LC50: > 100000 nM
UACC-257
  GI50: 393 nM
LOX IMVI
  LC50: 6040 nM
MDA-MB-468
  GI50: 452 nM
SNB-75
  GI50: 318 nM

— ChEMBL document CHEMBL1806473, “Structure-based optimization of click-based histone deacetylase inhibitors” (Eur J Med Chem, 2011)
